# Test results reported in ChEMBL document CHEMBL1156597, “Structure-activity relationship of kahalalide F synthetic analogues” (J Med Chem, 2008).
# Assays:
# [1] = test system: LNCaP; experiment: Cytotoxicity against human LNcaP cells after 48 hrs by SRB assay; assay type: functional; conditions: for CC50: read-out: LC50 (the source's name)
# Procedure, shortened: (§1)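 Cells grown in RPMI 1640 with 10% FBS and penicillin/streptomycin at 37 °C and 5% CO₂, trypsinized, then seeded at 5 × 10³/well. After 18 h drug-free attachment, samples in DMSO/EtOH/PBS (0.5:0.5:99) were added for 48 h continuous exposure. Cells were fixed with cold TCA (1 h, 4 °C) and stained with SRB (10 min). Tris-solubilized stain read at 490 nm. Triplicate wells, mean ± SD; GI₅₀ derived.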
# [2] = test system: HT-29; experiment: Cytotoxicity against human HT29 cells after 48 hrs by SRB assay; assay type: functional, cell-based; conditions: Homo sapiens, HT-29, 48 h; for CC50: read-out: LC50 (the source's name); procedure, shortened: as §1
# [3] = test system: LoVo; experiment: Cytotoxicity against human doxorubicin resistant LoVo cells after 48 hrs by SRB assay; assay type: functional; conditions: for CC50: read-out: LC50 (the source's name); procedure, shortened: as §1
# [4] = test system: DU-145; experiment: Cytotoxicity against human DU145 cells after 48 hrs by SRB assay; assay type: functional, cell-based; conditions: Homo sapiens, DU-145, 48 h; for CC50: read-out: LC50 (the source's name); procedure, shortened: as §1
# [5] = test system: PANC-1; experiment: Cytotoxicity against human PANC1 cells after 48 hrs by SRB assay; assay type: functional; conditions: PANC-1, 48 h; for CC50: read-out: LC50 (the source's name); procedure, shortened: as §1
# [6] = test system: HeLa; experiment: Cytotoxicity against human HeLa cells after 48 hrs by SRB assay; assay type: functional; conditions: for CC50: read-out: LC50 (the source's name); procedure, shortened: as §1
# [7] = test system: SK-MEL-28; experiment: Cytotoxicity against human SK-MEL-28 cells after 48 hrs by SRB assay; assay type: functional, cell-based; conditions: Homo sapiens, SK-MEL-28, 48 h; for CC50: read-out: LC50 (the source's name); procedure, shortened: as §1
# [8] = test system: A549; experiment: Cytotoxicity against human A549 cells after 48 hrs by SRB assay; assay type: functional, cell-based; conditions: Homo sapiens, A549, 48 h; procedure, shortened: as §1
# [9] = Cytotoxicity against human IGROV-ET cells after 48 hrs by SRB assay; assay type: functional; conditions: for CC50: read-out: LC50 (the source's name); procedure, shortened: as §1
# [10] = test system: LoVo; experiment: Cytotoxicity against human LoVo cells after 48 hrs by SRB assay; assay type: functional; conditions: for CC50: read-out: LC50 (the source's name)
# [11] = test system: SK-BR-3; experiment: Cytotoxicity against human SKBR3 cells after 48 hrs by SRB assay; assay type: functional; conditions: SK-BR-3, 48 h; for CC50: read-out: LC50 (the source's name); procedure, shortened: as §1
# [12] = Cytotoxicity against human HeLa-APL cells after 48 hrs by SRB assay; assay type: functional; procedure, shortened: as §1
# [13] = test system: K562; experiment: Cytotoxicity against human K562 cells after 48 hrs by SRB assay; assay type: functional; conditions: K562, 48 h; for CC50: read-out: LC50 (the source's name); procedure, shortened: as §1
# [14] = Cytotoxicity against human IGROV cells after 48 hrs by SRB assay; assay type: functional; conditions: for CC50: read-out: LC50 (the source's name); procedure, shortened: as §1
structure (smiles),measurement,setting,value
C/C=C1\NC(=O)[C@H](Cc2ccccc2)NC(=O)[C@@H](C(C)C)NC(=O)[C@@H]([C@H](C)CC)NC(=O)[C@H](NC(=O)[C@H](NC(=O)[C@H](CCCN)NC(=O)[C@H]2CCCN2C(=O)[C@H](NC(=O)[C@@H](NC(=O)[C@@H](NC(=O)[C@H](NC(=O)CCCCCCCCCC)C(C)C)[C@@H](C)O)C(C)C)C(C)C)[C@H](C)CC)[C@H](C)OC(=O)[C@H](C(C)C)NC1=O,GI50,[1],423 nM
same,TGI,[1],586 nM
same,CC50,[1],720 nM
same,GI50,[2],371 nM
same,TGI,[2],354 nM
same,CC50,[2],201 nM
same,GI50,[3],96.2 nM
same,TGI,[3],189 nM
same,CC50,[3],265 nM
same,GI50,[4],188 nM
same,GI50,[4]; read-out: GI50,183 nM
same,CC50,[4],260 nM
same,GI50,[5],1630 nM
same,TGI,[5],1540 nM
same,CC50,[5],1440 nM
same,GI50,[6],139 nM
same,TGI,[6],129 nM
same,CC50,[6],120 nM
same,GI50,[7],251 nM
same,GI50,[7]; read-out: GI50,193 nM
same,CC50,[7],561 nM
same,GI50,[8],186 nM
same,LC50,[8],456 nM
same,GI50,[8]; read-out: GI50,160 nM
same,GI50,[9],218 nM
same,GI50,[9]; read-out: GI50,166 nM
same,CC50,[9],318 nM
same,GI50,[10],287 nM
same,TGI,[10],319 nM
same,CC50,[10],352 nM
same,GI50,[11],69.9 nM
same,GI50,[11]; read-out: GI50,61.4 nM
same,CC50,[11],73.6 nM
same,GI50,[12],237 nM
same,LC50 (concentration giving 50% net cell kill),[12],760 nM
same,TGI,[12],399 nM
same,CC50,[13],1170 nM
same,GI50,[14],146 nM
same,GI50,[14]; read-out: GI50,218 nM
same,CC50,[14],196 nM
C/C=C1\NC(=O)[C@H](Cc2ccccc2)NC(=O)[C@@H](C(C)C)NC(=O)[C@@H]([C@H](C)CC)NC(=O)[C@H](NC(=O)[C@H](NC(=O)[C@H](CCCN)NC(=O)[C@H]2CCCN2C(=O)[C@H](NC(=O)[C@@H](NC(=O)[C@@H](NC(=O)[C@H](NC(=O)CCCCCCC)C(C)C)[C@@H](C)O)C(C)C)C(C)C)[C@H](C)CC)[C@H](C)OC(=O)[C@H](C(C)C)NC1=O,GI50,[1],779 nM
same,TGI,[1],837 nM
same,CC50,[1],889 nM
same,GI50,[2],578 nM
same,TGI,[2],587 nM
same,CC50,[2],917 nM
same,GI50,[3],299 nM
same,TGI,[3],289 nM
same,CC50,[3],278 nM
same,GI50,[4],666 nM
same,GI50,[4]; read-out: GI50,578 nM
same,CC50,[4],758 nM
same,GI50,[5],2830 nM
same,TGI,[5],4210 nM
same,CC50,[5],2290 nM
same,GI50,[6],946 nM
same,TGI,[6],1010 nM
same,CC50,[6],1080 nM
same,GI50,[7],949 nM
same,GI50,[7]; read-out: GI50,933 nM
same,CC50,[7],966 nM
same,LC50,[8],1200 nM
same,TGI,[8],1130 nM
same,GI50,[8]; read-out: GI50,1050 nM
same,GI50,[9],513 nM
same,GI50,[9]; read-out: GI50,529 nM
same,CC50,[9],393 nM
same,GI50,[10],321 nM
same,TGI,[10],396 nM
same,CC50,[10],443 nM
same,TGI,[11],359 nM
same,GI50,[11]; read-out: GI50,343 nM
same,CC50,[11],374 nM
same,GI50,[12],527 nM
same,LC50 (concentration giving 50% net cell kill),[12],1220 nM
same,TGI,[12],808 nM
same,GI50,[13],1000 nM
same,TGI,[13],1230 nM
same,CC50,[13],1500 nM
same,GI50,[14],580 nM
same,GI50,[14]; read-out: GI50,684 nM
same,CC50,[14],509 nM
